In ChEMBL document CHEMBL1155459, “On-bead screening of a combinatorial fumaric acid derived peptide library yields antiplasmodial cysteine protease inhibitors with unusual peptide sequences” (J Med Chem, 2009):
Peptide text beside a SMILES is read from it.

Key:
[1] = Inhibition of Plasmodium falciparum falcipain-2 after 12 hrs by fluorescence spectroscopy-based on-bead assay; parameters: concentration or dose not given beside the values; details: concentration not given here
Procedure, shortened: (§1)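 Library members on resin (PEGA, theoretical loading 0.40 mmol/g; added as DMSO suspension, 0.64 mM final inhibitor) preincubated with enzyme 12 h, then Cbz-Phe-Arg-AMC 40 μM added; AMC release followed by fluorescence (ex 380/em 460 nm). Kinetics compared with inhibitor-free amino-PEGA resin.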

[2] = molecular target: Rhodesain (Trypanosoma brucei rhodesiense) (UniProt Q95PM0); test: Inhibition of Trypanosoma brucei rhodesiense rhodesain after 12 hrs by fluorescence spectroscopy-based on-bead assay; parameters: concentration or dose not given beside the values; details: concentration not given here; procedure, shortened: as §1
Sequence of Rhodesain (Trypanosoma brucei rhodesiense) (Q95PM0 1-450): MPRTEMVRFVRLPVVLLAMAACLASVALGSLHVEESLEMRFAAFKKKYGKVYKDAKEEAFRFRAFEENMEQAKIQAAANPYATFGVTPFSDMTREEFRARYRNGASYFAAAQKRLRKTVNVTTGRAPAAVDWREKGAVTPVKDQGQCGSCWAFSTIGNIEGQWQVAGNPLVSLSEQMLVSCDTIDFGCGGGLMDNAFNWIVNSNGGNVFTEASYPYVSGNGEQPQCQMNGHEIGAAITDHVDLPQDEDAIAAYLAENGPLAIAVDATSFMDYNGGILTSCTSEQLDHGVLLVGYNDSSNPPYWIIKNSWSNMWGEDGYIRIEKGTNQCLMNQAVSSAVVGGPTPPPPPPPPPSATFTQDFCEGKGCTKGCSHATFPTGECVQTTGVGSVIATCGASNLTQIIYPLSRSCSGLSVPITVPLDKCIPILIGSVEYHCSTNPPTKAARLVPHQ

Molecule CC(=O)NC[C@H](NC(=O)/C=C/C(=O)NCC(=O)NCC(=O)N[C@@H](Cc1ccccc1)C(=O)O)C(=O)N[C@@H](Cc1ccccc1)C(=O)N[C@H](C(=O)N[C@H](C(N)=O)C(C)C)C(C)C (HELM PEPTIDE1{[O=C(/C=C/C(=O)[*:2])NCC(=O)NCC(=O)N[C@@H](Cc1ccccc1)C(=O)O].[O=C([C@H](CN[*:3])N[*:1])[*:2]].F.V.V.[am]}|PEPTIDE2{[ac]}$PEPTIDE1,PEPTIDE2,2:R3-1:R2$$$V2.0) has an inhibition [1] of 46% and an inhibition [2] of 61%.

CC(=O)NC[C@H](NC(=O)/C=C/C(=O)NCC(=O)NCC(=O)N[C@@H](Cc1ccccc1)C(=O)O)C(=O)N[C@H](C(=O)N[C@@H](CC(C)C)C(=O)N[C@H](C(N)=O)C(C)C)c1ccccc1 (HELM PEPTIDE1{[O=C(/C=C/C(=O)[*:2])NCC(=O)NCC(=O)N[C@@H](Cc1ccccc1)C(=O)O].[O=C([C@H](CN[*:3])N[*:1])[*:2]].[Phg].L.V.[am]}|PEPTIDE2{[ac]}$PEPTIDE1,PEPTIDE2,2:R3-1:R2$$$V2.0) showed an inhibition [1] of 38% and an inhibition [2] of 66%.

With CC(=O)NC[C@H](NC(=O)/C=C/C(=O)N[C@@H](C)C(=O)NCC(=O)N[C@@H](Cc1ccccc1)C(=O)O)C(=O)N[C@@H](CC(C)C)C(=O)N[C@@H](C)C(=O)N[C@H](C(N)=O)C(C)C (HELM PEPTIDE1{[C[C@H](NC(=O)/C=C/C(=O)[*:2])C(=O)NCC(=O)N[C@@H](Cc1ccccc1)C(=O)O].[O=C([C@H](CN[*:3])N[*:1])[*:2]].L.A.V.[am]}|PEPTIDE2{[ac]}$PEPTIDE1,PEPTIDE2,2:R3-1:R2$$$V2.0) the inhibition [1] was 28% and the inhibition [2] was 19%.

For CC[C@H](C)[C@H](NC(=O)[C@H](C)NC(=O)/C=C/C(=O)NCC(=O)NCC(=O)N[C@@H](Cc1ccccc1)C(=O)O)C(=O)N[C@@H](CC(C)C)C(=O)N[C@H](C(N)=O)C(C)C (HELM PEPTIDE1{[O=C(/C=C/C(=O)[*:2])NCC(=O)NCC(=O)N[C@@H](Cc1ccccc1)C(=O)O].A.I.L.V.[am]}$$$$V2.0), the inhibition [1] was 61% and the inhibition [2] was 58%.

Molecule CC(C)[C@H](NC(=O)[C@@H](NC(=O)[C@@H](NC(=O)[C@H](CCC(N)=O)NC(=O)/C=C/C(=O)NCC(=O)NCC(=O)N[C@@H](Cc1ccccc1)C(=O)O)c1ccccc1)C(C)C)C(N)=O (HELM PEPTIDE1{[O=C(/C=C/C(=O)[*:2])NCC(=O)NCC(=O)N[C@@H](Cc1ccccc1)C(=O)O].Q.[Phg].V.V.[am]}$$$$V2.0) has an inhibition [1] of 63% and an inhibition [2] of 45%.

In the case of CC(C)[C@H](NC(=O)[C@@H](NC(=O)[C@H](Cc1ccccc1)NC(=O)[C@H](CC(N)=O)NC(=O)/C=C/C(=O)N[C@@H](C)C(=O)NCC(=O)N[C@@H](Cc1ccccc1)C(=O)O)C(C)C)C(N)=O (HELM PEPTIDE1{[C[C@H](NC(=O)/C=C/C(=O)[*:2])C(=O)NCC(=O)N[C@@H](Cc1ccccc1)C(=O)O].N.F.V.V.[am]}$$$$V2.0), the inhibition [1] is reported as 54% and the inhibition [2] is reported as 53%.

Molecule CC(C)[C@H](NC(=O)[C@@H](NC(=O)[C@@H](NC(=O)[C@H](C)NC(=O)/C=C/C(=O)NCC(=O)NCC(=O)N[C@@H](Cc1ccccc1)C(=O)O)c1ccccc1)C(C)C)C(N)=O (HELM PEPTIDE1{[O=C(/C=C/C(=O)[*:2])NCC(=O)NCC(=O)N[C@@H](Cc1ccccc1)C(=O)O].A.[Phg].V.V.[am]}$$$$V2.0) has an inhibition [1] of 56% and an inhibition [2] of 36%.

CC(C)C[C@H](NC(=O)[C@H](Cc1ccccc1)NC(=O)/C=C/C(=O)NCC(=O)NCC(=O)N[C@@H](Cc1ccccc1)C(=O)O)C(=O)N[C@H](C(=O)N[C@H](C(N)=O)C(C)C)C(C)C (HELM PEPTIDE1{[O=C(/C=C/C(=O)[*:2])NCC(=O)NCC(=O)N[C@@H](Cc1ccccc1)C(=O)O].F.L.V.V.[am]}$$$$V2.0) gave an inhibition [1] of 46% and an inhibition [2] of 58%.

In the case of CC(C)[C@H](NC(=O)[C@@H](NC(=O)[C@@H](NC(=O)[C@H](C)NC(=O)/C=C/C(=O)NCC(=O)NCC(=O)N[C@@H](Cc1ccccc1)C(=O)O)C1CCCCC1)C(C)C)C(N)=O (HELM PEPTIDE1{[O=C(/C=C/C(=O)[*:2])NCC(=O)NCC(=O)N[C@@H](Cc1ccccc1)C(=O)O].A.[O=C([C@@H](N[*:1])C1CCCCC1)[*:2]].V.V.[am]}$$$$V2.0), the inhibition [1] is reported as 54% and the inhibition [2] is reported as 40%.

With CC(C)C[C@H](NC(=O)[C@H](CC(N)=O)NC(=O)/C=C/C(=O)N[C@@H](C)C(=O)NCC(=O)N[C@@H](Cc1ccccc1)C(=O)O)C(=O)N[C@@H](C)C(=O)N[C@H](C(N)=O)C(C)C (HELM PEPTIDE1{[C[C@H](NC(=O)/C=C/C(=O)[*:2])C(=O)NCC(=O)N[C@@H](Cc1ccccc1)C(=O)O].N.L.A.V.[am]}$$$$V2.0) the inhibition [1] was 33% and the inhibition [2] was 42%.

For CC(C)C[C@H](NC(=O)[C@H](Cc1ccccc1)NC(=O)[C@H](C)NC(=O)/C=C/C(=O)N[C@@H](C)C(=O)NCC(=O)N[C@@H](Cc1ccccc1)C(=O)O)C(=O)N[C@H](C(N)=O)C(C)C (HELM PEPTIDE1{[C[C@H](NC(=O)/C=C/C(=O)[*:2])C(=O)NCC(=O)N[C@@H](Cc1ccccc1)C(=O)O].A.F.L.V.[am]}$$$$V2.0), the inhibition [1] was 57% and the inhibition [2] was 66%.

With CC(C)[C@H](NC(=O)[C@@H](NC(=O)[C@@H](NC(=O)[C@H](Cc1ccccc1)NC(=O)/C=C/C(=O)NCC(=O)NCC(=O)N[C@@H](Cc1ccccc1)C(=O)O)C1CCCCC1)C(C)C)C(N)=O (HELM PEPTIDE1{[O=C(/C=C/C(=O)[*:2])NCC(=O)NCC(=O)N[C@@H](Cc1ccccc1)C(=O)O].F.[O=C([C@@H](N[*:1])C1CCCCC1)[*:2]].V.V.[am]}$$$$V2.0) the inhibition [1] was 48% and the inhibition [2] was 49%.

Work on CC(C)[C@H](NC(=O)[C@@H](NC(=O)[C@H](Cc1ccccc1)NC(=O)[C@H](Cc1ccccc1)NC(=O)/C=C/C(=O)NCC(=O)NCC(=O)N[C@@H](Cc1ccccc1)C(=O)O)C(C)C)C(N)=O (HELM PEPTIDE1{[O=C(/C=C/C(=O)[*:2])NCC(=O)NCC(=O)N[C@@H](Cc1ccccc1)C(=O)O].F.F.V.V.[am]}$$$$V2.0) yielded an inhibition [1] of 60% and an inhibition [2] of 51%.

Molecule CC[C@H](C)[C@H](NC(=O)[C@H](CNC(C)=O)NC(=O)/C=C/C(=O)N[C@@H](C)C(=O)NCC(=O)N[C@@H](Cc1ccccc1)C(=O)O)C(=O)N[C@H](C(=O)N[C@H](C(N)=O)C(C)C)C(C)C (HELM PEPTIDE1{[C[C@H](NC(=O)/C=C/C(=O)[*:2])C(=O)NCC(=O)N[C@@H](Cc1ccccc1)C(=O)O].[O=C([C@H](CN[*:3])N[*:1])[*:2]].I.V.V.[am]}|PEPTIDE2{[ac]}$PEPTIDE1,PEPTIDE2,2:R3-1:R2$$$V2.0) has an inhibition [1] of 52% and an inhibition [2] of 49%.

CC[C@H](C)[C@H](NC(=O)[C@H](CCC(N)=O)NC(=O)/C=C/C(=O)N[C@@H](C)C(=O)NCC(=O)N[C@@H](Cc1ccccc1)C(=O)O)C(=O)N[C@@H](C)C(=O)N[C@H](C(N)=O)C(C)C (HELM PEPTIDE1{[C[C@H](NC(=O)/C=C/C(=O)[*:2])C(=O)NCC(=O)N[C@@H](Cc1ccccc1)C(=O)O].Q.I.A.V.[am]}$$$$V2.0) gave an inhibition [1] of 43% and an inhibition [2] of 29%.

CC(=O)NC[C@H](NC(=O)/C=C/C(=O)NCC(=O)NCC(=O)N[C@@H](Cc1ccccc1)C(=O)O)C(=O)N[C@@H](CC(C)C)C(=O)N[C@H](C(=O)N[C@H](C(N)=O)C(C)C)C(C)C (HELM PEPTIDE1{[O=C(/C=C/C(=O)[*:2])NCC(=O)NCC(=O)N[C@@H](Cc1ccccc1)C(=O)O].[O=C([C@H](CN[*:3])N[*:1])[*:2]].L.V.V.[am]}|PEPTIDE2{[ac]}$PEPTIDE1,PEPTIDE2,2:R3-1:R2$$$V2.0) gave an inhibition [1] of 41% and an inhibition [2] of 54%.
